7 molecules from ChEMBL document CHEMBL3351657, “γ-Hydroxyethyl piperidine iminosugar and N-alkylated derivatives: a study of their activity as glycosidase inhibitors and as immunosuppressive agents” (Bioorg Med Chem, 2014) can be followed below.

As a reminder, the IC50 is the concentration at which inhibition is half-maximal.

Assay [1] is described as follows: Inhibition of alpha-galactosidase (unknown origin) using p-nitrophenyl-alpha-D-galactopyranoside substrate incubated for 10 mins by UV spectrophotometry. The essentials: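 α-Galactosidase (0.1 unit/ml) preincubated with compound 1 h at 37 °C. Substrate added in 200 mM sodium acetate buffer, reaction run 10 min at 37 °C, and stopped with 200 mM borate buffer pH 9.8.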

The subject of another assay is PBMC. Kind of assay: Immunosuppressive activity in human PBMC assessed as inhibition of cell proliferation using (methyl-3H)thymidine by mixed lymphocyte reaction assay. It counts as functional, cell-based. The method, boiled down:
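PBMCs at 1.2 × 10⁶ cells/ml in RPMI-1640 with 10% heat-inactivated FCS and antibiotics. 100 µl of each cell suspension mixed with 20 µl diluted compound and cultured 6 days at 37 °C, 5% CO₂. 1 µCi (methyl-³H)thymidine per well added for the last 18 h. Cells harvested on glass filters and cpm counted by liquid scintillation.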

Assay [2] in a line: Inhibition of alpha-glucosidase (unknown origin) using p-nitrophenyl-alpha-D-glucopyranoside substrate incubated for 10 mins by UV spectrophotometry. The essentials:
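α-Glucosidase (0.1 unit/ml) preincubated with compound 1 h at 37 °C. Reaction started with 10 mM p-nitrophenyl substrate in 100 mM phosphate buffer pH 6.8, run 10 min at 37 °C, and stopped with 0.1 M Na₂CO₃.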

The test system of the next assay is B cell. Kind of assay: Immunosuppressive activity in CPG oligonucleotide-induced human B cells assessed as inhibition of IgG production by immune assay. The assay is classed as functional, cell-based. The method, boiled down:
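Human B cells stimulated with CpG oligonucleotide and cultured with compound for 7 days at 37 °C, 5% CO₂. IgG concentration in supernatants then measured by immunoassay.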

The subject of another assay is Jurkat. Kind of assay: Cytotoxicity against human Jurkat cells assessed as cell viability after 3 hrs by WST1 assay. It counts as functional, cell-based. The note with it: 48 h, in the assay text read “after 48 hrs” for “after 3 hrs”. The method, boiled down:
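Jurkat cells in exponential growth seeded at 50 × 10³ per 200 µl complete medium, with compound dilution added (20 µl) and incubated 48 h at 37 °C, 5% CO₂. Untreated cells set maximum viability and 1% Triton X-100 (last 15 min) set minimum. After a further 3 h at 37 °C, optical density read at 450 nm.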

For assay [3], the target named is alpha-mannosidase (Canavalia ensiformis). Kind of assay: Inhibition of jack bean alpha-mannosidase using p-nitrophenyl-alpha-D-mannopyranoside substrate incubated for 10 mins by UV spectrophotometry.

The structures appear in SMILES notation.

Turning to `CCCCCCCCCCN1C[C@@H](O)C(O)(CCO)[C@@H](O)C1` (stereo partly specified), the IC50 entry in assay [1] was “Not Active”; with PBMC, above 10 µM; in assay [2], “Not Active”; in the assay with B cell, 15 µM; with Jurkat, above 10 µM.
`OCCN1C[C@@H](O)C(O)(CCO)[C@@H](O)C1` (stereo partly specified): the concentration for half-maximal inhibition (IC50) result in assay [1] is “Not Active”; with PBMC, above 10 µM; in assay [2] (read-out: IC50) it was 252 µM; with B cell it was above 50 µM; in the assay with Jurkat, above 10 µM; in assay [3], 873 µM.
On to `CCCCN1C[C@@H](O)C(O)(CCO)[C@@H](O)C1` (stereo partly specified), for which the IC50 in assay [1] (read-out: IC50) was 167 µM; in the assay on PBMC it was above 10 µM; in assay [2] (read-out: IC50), 360 µM; in the assay with B cell it was above 50 µM; in the assay with Jurkat it was above 10 µM; in assay [3], 252 µM.
For the molecule `CCCCCCCCN1C[C@@H](O)C(O)(CCO)[C@@H](O)C1` (stereo partly specified), the half-maximal inhibitory concentration (IC50) entry in assay [1] is “Not Active”; with PBMC, above 10 µM; in assay [2] it was “Not Active”; in the assay with B cell, above 50 µM; with Jurkat, above 10 µM.
For `CCCCCCN1C[C@@H](O)C(O)(CCO)[C@@H](O)C1` (stereo partly specified), the IC50 was 315 µM in assay [1] (read-out: IC50); above 10 µM in the assay with PBMC; “Not Active” in assay [2]; above 50 µM in the assay on B cell; above 10 µM with Jurkat; 183 µM in assay [3].
On to `OCCC1(O)[C@H](O)CNC[C@@H]1O` (stereo partly specified), for which the half-maximal inhibitory concentration (IC50) entry was “Not Active” in assay [1]; above 10 µM in the assay on PBMC; 418 µM in assay [2] (read-out: IC50); above 50 µM in the assay on B cell; above 10 µM in the assay with Jurkat; 1830 µM in assay [3].
Take `OCCN1C[C@H](O)[C@@H](O)[C@H](O)[C@H]1CO` [MIGLITOL]: the IC50 in assay [1] (read-out: IC50) was determined as 1850 µM; in assay [2] (read-out: IC50), 171 µM.
